Bioassay records: PubChem, several laboratories
In the library only some 4% were active in any assay of this set; here they are far more common.
OX1R antag-1: human HCRTR1 antagonism; O43613; CHO/OX1R cells, Fluo-8 calcium fluorescence, orexin A; inhibition, % at 5 µM; 330,000 tested, 0.43% active; AID 434989;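 active = inhibition above its plate's threshold, mean inhibition of all tested compounds on the plate plus 3 SD, cut at about 37% in these data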;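 also: 0% = orexin A challenge wells and 100% = SB-334867-A antagonist wells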
OX1R antag-2: antagonists of human orexin 1 receptor (OX1R). 330,000 tested, 1.8% active. inhibition, % at 6.6 µM. O43613. OX1R-expressing cells, FRET antagonist read-out; in the data active = inhibition mostly above about 38%, no sharp cut-off; inactive = mostly below about 40%;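 also: 0% = agonist challenge alone and 100% = reference antagonist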
TAAR1 agonist: human TAAR1 agonism. Q96RJ0. CHO RD-HGA16 TAAR1, Fluo-8 calcium fluorescence; vehicle wells 0%, saturating PEA agonist 100%. activation, % at 3 µM. 360,000 tested, 0.99% active. AID 624467;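 active = activation above the mean activation of all test compounds in the run plus 3 SD, cut at about 38% in these data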
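Test system: RD-HGA16 (CHO) cells co-expressing Gα16 and hTAAR1; dosing: one-point dosing at 3 µM (nominal); timing: 17-24 h seeding, 75 min 37 °C dye, 30 min RT; signal: kinetic Fluo-8 calcium fluorescence; read-out basis: % activation relative to PEA EC100 response; controls: DMSO and PEA EC100; replicates: n 1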
TAAR1 antag: antagonists of human TAAR1; Q96RJ0; CHO RD-HGA16 TAAR1, Fluo-8 calcium fluorescence, antagonist; inhibition, % at 3 µM; 360,000 tested, 1.5% active; AID 624466;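 active = inhibition above a per-plate cutoff, the mean inhibition of test compounds on that plate plus 3 SD, cut at about 49% in these data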;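 also: 0% = DMSO plus EC80 beta-PEA response and 100% = DMSO alone without agonist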
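Test system: CHO RD-HGA16 cells bearing hTAAR1 | Reagent: β-PEA, EC80 | Compound dosing: 3 µM, single point | Schedule: Dye loading 75 min at 37 °C, then 30 min room temperature | Signal: Calcium fluorescence with Fluo-8 | Evaluation: Percent inhibition of PEA-evoked calcium signal, max/basal emission ratio | Control set: DMSO-only wells and EC80 β-PEA-stimulated wells | Repeats: Singlicate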
NTR1 ag: activates human neurotensin receptor 1; P30989; 330,000 tested, 0.17% active; activation, % at 20 µM; AID 493036; NTR1-U2OS beta-arrestin-GFP spot imaging, agonist mode;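 active = activation at or above 40% of the spot to cytoplasm intensity ratio, with at least 20 cells analyzed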;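 also: 0% = DMSO without peptide and 100% = 100 nM NTR1 peptide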
Target sequence (P30989 whole entry, looked up): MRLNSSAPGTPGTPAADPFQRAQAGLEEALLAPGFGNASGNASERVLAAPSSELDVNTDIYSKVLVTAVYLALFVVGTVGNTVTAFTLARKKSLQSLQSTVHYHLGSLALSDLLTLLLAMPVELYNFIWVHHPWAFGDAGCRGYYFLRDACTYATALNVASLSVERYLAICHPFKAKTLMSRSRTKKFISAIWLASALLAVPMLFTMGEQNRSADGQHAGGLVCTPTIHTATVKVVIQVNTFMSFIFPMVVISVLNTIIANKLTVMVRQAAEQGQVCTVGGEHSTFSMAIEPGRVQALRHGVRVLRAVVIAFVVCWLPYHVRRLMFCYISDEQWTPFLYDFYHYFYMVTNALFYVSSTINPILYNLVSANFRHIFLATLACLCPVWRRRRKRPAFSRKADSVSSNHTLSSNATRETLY
CHO parental Ca: signal in parental CHO cells, OX1R antagonist counter-screen; parental CHO-K1, ATP-induced calcium, Fluo-8 fluorescence; inhibition, % at 5.6 µM; 330,000 tested, 0.63% active;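 active = inhibition above that plate's mean sample inhibition plus 3 SD, cut at about 26% in these data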;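 also: 0% = ATP-challenged DMSO wells and 100% = DMSO wells without ATP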
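Material: Parental CHO cells | Reagent: ATP | Compound dosing: Single nominal dose of 5.6 µM per compound | Detection: Intracellular calcium via Fluo-8 no-wash fluorescent dye | Read-out: % inhibition of ATP-induced calcium mobilization | Benchmarks: Low control ATP plus DMSO, high control DMSO only | Replicates: Singlicate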
Numbers without * were called inactive; x = not tested or not shown.

SMILES	OX1R antag-1	OX1R antag-2	TAAR1 agonist	TAAR1 antag	NTR1 ag	CHO parental Ca
Cc1onc(-c2ccccc2)c1C(=O)NN=Cc1cc(Cl)cc(Cl)c1O	x	x	9.4	4.8	x	x
CC(C)Cn1c(N)c(C(=O)CSc2ccc3c(c2)OCCO3)c(=O)n(C)c1=O	21.1	23.0	23.0	44.3	0.2	54.5*
Clc1ccc2[nH]c3c(NCCN4CCOCC4)ncnc3c2c1	-13.2	8.7	5.4	6.7	2.0	-9.8
O=C(N/N=C/c1ccc([N+](=O)[O-])cc1)c1cccc(N2CCCC2=O)c1	-17.9	75.5*	1.0	0.3	0.4	-11.6
Cc1cccc(C)c1NC(=O)CN(C)C(=O)Cn1c(=O)cnc2ccccc21	-16.4	39.5	1.3	-31.2	0.8	-6.0
COc1ccccc1C(=O)NC(=O)CSc1nncn1C	0.7	-5.3	4.9	-26.2	1.2	39.9*
Oc1ccccc1CNc1ccc(Br)cn1	12.5	29.9	0.1	70.8*	14.8	0.6
COC(=O)[C@]12C[C@H](CC(=O)NCCC(C)C)C(=O)N(Cc3ccccc3)C1=C[C@H](C(C)C)O[C@@H]2C1CC1	x	x	-1.0	-17.4	x	x
CCc1nc2ccccc2c(C(=O)Nc2ccc(F)cc2)c1C	-14.0	1.3	4.9	-4.3	-0.3	11.9
O=C(NCc1ccccc1)[C@H]1CCCN1C(=O)[C@H]1CCCN1C(=O)c1ccc(OC(F)(F)F)cc1	x	x	-1.3	-2.3	x	x
CCOC(=O)C1CSCCS(=O)(=O)N1Cc1cc(F)ccc1Br (stereo not given)	x	x	1.4	-10.3	x	x
O=c1[nH]c2ccc(Cl)cc2c(-c2ccccc2)c1SC(=S)N1CCCCC1	-15.9	18.1	5.5	-9.8	12.5	-31.2
Cc1cc(C(=O)OCC(=O)Nc2nc(-c3ccccc3)cs2)c(C)o1	-9.5	65.8*	-1.6	17.7	2.5	-10.5
O=C(Nc1ccc(Cl)cc1)Nc1cccc2nsnc12	2.0	44.3*	0.4	21.0	28.4	13.3
COc1cccc(-c2csc(N3CCN(C(=O)Nc4ccccc4Cl)CC3)n2)c1	-32.0	18.4	9.6	23.2	4.4	-10.2
CC1(C(=O)Nc2ccccc2)Cc2c(-c3cccc(C(F)(F)F)c3)ccnc2O1 (stereo not given)	x	x	0.7	0.8	x	x
CCC(=O)Nc1ccc(N2CCN(C(=O)c3cccs3)CC2)cc1	-5.1	29.4	4.3	0.3	-2.6	-3.4
Cc1cc(C(C)(C)C)oc1C(=O)N(CC(=O)NC1CCCC1)c1ccc(F)cc1	0.4	54.5*	35.0	14.7	2.0	-8.8
Cc1c(NC(=O)COC(=O)CSc2ccc(C(N)=O)cc2[N+](=O)[O-])c(=O)n(-c2ccccc2)n1C	1.6	71.3*	6.9	-24.3	0.3	-4.2
COc1cc(NC(=O)COc2cccc3c2OC(C)(C)C3)cc(OC)c1OC	26.1	24.1	13.0	59.4*	2.1	6.9
CCSc1nnc2c(n1)[nH]c1c(C)cccc12	-6.7	40.2*	4.5	-10.5	1.3	1.0
COc1ccc(CCN(Cc2ccccn2)C(=S)Nc2ccccc2Cl)cc1OC	-7.3	40.9*	-0.2	-38.7	3.4	-7.5
CCC/C(=C1/c2ccccc2C(=O)N1c1ccccc1)c1c(C)noc1C	x	x	-2.0	-11.1	x	x
CC[C@H](C)[C@@H]1NC(=O)c2cc([N+](=O)[O-])cc(I)c2SC[C@@H](C(N)=O)NC(=O)[C@H](CCCCN)NC1=O	0.5	60.9*	7.0	-1.1	-2.5	-8.1
COc1ccccc1C=NN=C(NN=Cc1ccccc1OC)NN=Cc1ccccc1OC	x	x	16.4	52.3*	x	x
Cc1cc2c(nc1C)CCCN2S(=O)(=O)c1ccc(C#N)cc1	x	x	0.5	-4.3	x	x
O=C(C1CC(=O)N(c2ccc3c(c2)OCCO3)C1)N1CCN(Cc2ccccc2F)CC1 (stereo not given)	-8.9	5.2	1.9	-15.8	-1.4	-2.5
CN1CCN(c2ccccc2NC(=O)c2ccc(-c3cccc([N+](=O)[O-])c3)o2)CC1	-26.9	15.7	7.1	27.4	x	-11.6
COc1ccccc1NC(=O)Nc1nc(CC(=O)Nc2cccc(F)c2)cs1	-15.9	34.4	8.7	47.2	10.0	-14.8
